Results published in ChEMBL document CHEMBL3739335, “Phosphonooxymethyl Prodrug of Triptolide: Synthesis, Physicochemical Characterization, and Efficacy in Human Colon Adenocarcinoma and Ovarian Cancer Xenografts” (J Med Chem, 2015).
Active and inactive are the calls of the source. No cut-off for these calls is given here.

Key:
[1] = Stability of the compound in simulated gastric fluid assessed as compound remaining after 4 hrs by HPLC analysis
[2] = Chemical stability of the compound in buffer assessed as pseudo-first-order rate constant at 50 degC at pH 7.4 by Arrhenius plot analysis; type: physicochemical
[3] = Shelf life of the compound in buffer assessed as time for 10% loss of compound at 4 degC at pH 7.4; type: physicochemical
How it was run: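 Pseudo-first-order kobsd at each temperature was fitted to an Arrhenius plot, which was extrapolated to 25 and 4 °C. t1/2 and t90 (time for 10% loss) were calculated from the extrapolated kobsd.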

[4] = test system: Mus musculus; assay: Toxicity in athymic nude mouse xenografted with human HT-29 cells assessed as mortality at 0.9 mg/kg, ip administered for 2 weeks; type: organism-based; details: in vivo, 336 h
[5] = test system: A2780; assay: Antitumor activity against human A2780 cells xenografted in athymic nude mouse at 0.6 to 0.9 mg/kg, ip and po administered for 30 days; type: functional, organism-based
How it was run: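 Female athymic nude mice, 7–9 weeks, implanted s.c. on right or left flank with 2.5 × 10^6 A2780 cells (ECACC, mycoplasma/rodent-pathogen tested) in 50% Matrigel/50% RPMI 1640; randomized at mean tumor 188 mm3, 10/group. Dosed daily for 30 days IP or by oral gavage in USP saline, 0.2 mL. Tumor volume by caliper (L × W2/2), tumor weight at necropsy, survival, body weight.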

[6] = Stability of the compound in simulated gastric fluid assessed as compound remaining after 24 hrs by HPLC analysis
[7] = Chemical stability of the compound in buffer assessed as compound remaining at pH 2 after 2 hrs by HPLC analysis; type: physicochemical; details: read-out: Stability
[8] = Chemical stability of the compound in buffer assessed as compound remaining at pH 2 after 8 hrs by HPLC analysis; type: physicochemical; details: read-out: Stability
[9] = test system: Mus musculus; assay: Toxicity in athymic nude mouse xenografted with human HT-29 cells assessed as mortality at 0.9 mg/kg, ip administered for 2 weeks followed by 3 times per week; type: organism-based; details: in vivo, 336 h
How it was run: (§1)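 Female athymic nude mice, 7–9 weeks old, received 1.74 × 10^6 HT-29 cells subcutaneously in the right flank in 50% Matrigel/McCoy's 5A. Randomized at 110 mm3, 10 per group. Intraperitoneal dosing in USP saline (0.2 mL) over a 28-day period on the stated schedule. Body weights were taken twice weekly; clinical signs and survival were recorded.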

[10] = test system: Mus musculus; assay: Toxicity in athymic nude mouse xenografted with human A2780 cells assessed as moribund condition at 1.2 mg/kg, po administered for 30 days; type: organism-based; details: in vivo, 720 h
How it was run: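 Female athymic nude mice, 7–9 weeks old, received 2.5 × 10^6 A2780 cells subcutaneously in the flank in 50% Matrigel/RPMI 1640. Mice were randomized at a mean tumor volume of 188 mm3, 10 per group. Daily oral gavage in USP saline (0.2 mL) for 30 days, dosed on group-mean body weight. Clinical signs, survival and body weights were recorded.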

[11] = test system: Mus musculus; assay: Toxicity in athymic nude mouse xenografted with human HT-29 cells assessed as mortality at 0.9 mg/kg, ip administered for 4 weeks; type: organism-based; details: in vivo, 672 h
How it was run: as §1

[12] = Aqueous solubility of the compound in Tris buffer at pH 7.4 at room temperature by HPLC analysis; type: physicochemical
How it was run: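 About 5 mg solid was added to Tris buffer pH 7.4 in triplicate to saturation, then sonicated and vortexed. Samples were shaken at 25 °C for 24 h. Excess solid was removed by centrifugation and filtration, and the diluted filtrate was quantified by reverse-phase C18 HPLC with photodiode array detection, using an acetonitrile/10 mM sodium phosphate pH 7 gradient.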

[13] = test system: Mus musculus; assay: Toxicity in athymic nude mouse xenografted with human HT-29 cells assessed as necrosis at 0.9 mg/kg, ip administered 14 days measured post last dose; type: organism-based; details: in vivo, 336 h
How it was run: as §1

[14] = Chemical stability of the compound in buffer assessed as compound remaining at pH 4 after 4 hrs by HPLC analysis; type: physicochemical; details: read-out: Stability
[15] = Chemical stability of the compound in buffer assessed as pseudo-first-order rate constant at 60 degC at pH 7.4 by Arrhenius plot analysis; type: physicochemical
[16] = Chemical stability of the compound in buffer assessed as compound remaining at pH 4 after 8 hrs by HPLC analysis; type: physicochemical; details: read-out: Stability
[17] = biological target: T1, Alkaline phosphatase, tissue-nonspecific isozyme (Bos taurus, UniProt P09487); assay: Prodrug conversion in glycine buffer assessed as bovine intestinal mucosal alkaline phosphatase-mediated triptolide and formaldehyde formation at pH 9.8; type: ADME; details: cattle, isolated protein
T1 sequence (P09487 whole entry): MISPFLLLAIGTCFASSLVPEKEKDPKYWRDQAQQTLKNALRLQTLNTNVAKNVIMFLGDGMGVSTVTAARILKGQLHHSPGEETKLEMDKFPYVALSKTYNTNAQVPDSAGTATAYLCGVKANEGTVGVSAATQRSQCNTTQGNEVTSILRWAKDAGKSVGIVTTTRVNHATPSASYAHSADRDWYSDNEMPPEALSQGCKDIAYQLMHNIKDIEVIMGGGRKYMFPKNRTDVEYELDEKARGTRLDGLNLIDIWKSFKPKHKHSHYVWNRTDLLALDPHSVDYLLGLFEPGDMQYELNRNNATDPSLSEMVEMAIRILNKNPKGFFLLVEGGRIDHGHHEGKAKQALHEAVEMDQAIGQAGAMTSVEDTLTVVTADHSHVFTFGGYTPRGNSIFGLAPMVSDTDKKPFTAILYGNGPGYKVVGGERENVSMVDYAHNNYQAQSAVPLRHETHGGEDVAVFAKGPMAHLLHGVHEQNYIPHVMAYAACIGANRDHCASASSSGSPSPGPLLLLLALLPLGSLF

[18] = Stability of the compound in simulated intestinal fluid assessed as compound remaining at pH 7.5 after 8 hrs by HPLC analysis; type: ADME; details: read-out: Stability
How it was run: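 Drug incubated in simulated gastric fluid or simulated intestinal fluid and sampled at 0, 1, 2, 4, 8 and 24 h. Percent remaining was measured by reversed-phase C18 HPLC with photodiode-array detection, using a 20-min gradient of 10–70% acetonitrile against 10 mM sodium phosphate buffer at pH 7.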

[19] = test system: HT-29; assay: Antitumor activity against human HT-29 cells xenografted in athymic nude mouse at 0.9 mg/kg, ip qd administered for 4 weeks; type: functional, organism-based
How it was run: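 Female athymic nude mice, 7–9 weeks, implanted s.c. on right flank with 1.74 × 10^6 HT-29 cells (ATCC, mycoplasma/rodent-pathogen tested) in 50% Matrigel/50% McCoy's 5A; randomized at mean tumor 110 mm3, 10/group. IP dosing in USP saline, 0.2 mL, over a 28-day treatment period. Tumor volume by caliper (L × W2/2) at least twice weekly, tumor weight at necropsy, survival, body weight.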

[20] = Chemical stability of the compound in buffer assessed as compound remaining at pH 6 after 4 hrs by HPLC analysis; type: physicochemical; details: read-out: Stability
[21] = Chemical stability of the compound in buffer assessed as pseudo-first-order rate constant at 70 degC at pH 7.4 by Arrhenius plot analysis; type: physicochemical
[22] = Chemical stability of the compound in buffer assessed as compound remaining at pH 6 after 24 hrs by HPLC analysis; type: physicochemical; details: read-out: Stability
[23] = Chemical stability of the compound in buffer assessed as compound remaining at pH 6 after 2 hrs by HPLC analysis; type: physicochemical; details: read-out: Stability

Q: Which results are given for `CC(C)[C@]12O[C@H]1[C@@H]1O[C@]13[C@]1(O[C@H]1C[C@H]1C4=C(CC[C@@]13C)C(=O)OC4)[C@@H]2OCOP(=O)([O-])[O-].[Na+].[Na+]` [MINNELIDE]?
A: remaining at 4 h [1]: 71%; K [2]: 0.001052 h⁻¹; Time [3]: 1.9 yr; Activity [4]: Toxic; Activity [5]: Active; remaining at 24 h [6]: 0%; remaining at 2 h [7]: 97%; remaining at 8 h [8]: 94%; Activity [9]: Toxic; Activity [10]: Toxic; Activity [11]: Toxic; solubility [12]: 61 mg/mL; Activity [13]: Toxic; remaining at 4 h [14]: 100%; K [15]: 0.002482 h⁻¹; remaining at 8 h [16]: 99%; Drug metabolism [17]: metabolite_detected; remaining at 8 h [18]: 99%; Activity [19]: Active; remaining at 4 h [20]: 100%; K [21]: 0.008659 h⁻¹; remaining at 24 h [22]: 99%; remaining at 2 h [23]: 100%
